Laboratory results taken from ChEMBL document CHEMBL1208708, “Piperidinyl-nicotinamides as potent and selective somatostatin receptor subtype 5 antagonists” (Bioorg Med Chem Lett, 2010).
≈ marks a conversion by molar mass, not a printed value. Calls of active or inactive are those of the source. The calls are words filed in the database; no cut-off is given here.

Legend:
[1] = biological target: T1, Somatostatin receptor type 5 (Homo sapiens, UniProt P35346); assay: Displacement of radio labeled 11 Tyr SST14 from human SST5 receptor expressed in CHO cells; format: cell-based
Procedure, shortened: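 Membranes from SST5-expressing cells, made by sonication, incubated with radiolabeled 11Tyr SST-14 and varying test compound; non-specific binding defined with unlabeled SST-14. Incubation stopped by glass-fiber filtration, bound radioactivity counted; IC50 and Ki derived.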

Homo sapiens = species on record: Homo sapiens; assay: Selectivity ratio of human SST1 receptor to human SST5 receptor
[2] = biological target: Histamine H1 receptor (Homo sapiens) (UniProt P35367); assay: Inhibition of human histamine H1 receptor ar 3 uM
[3] = Membrane permeability of the compound by PAMPA; format: ADME; settings: read-out: permeability
[4] = biological target: T1, Somatostatin receptor type 5; assay: Antagonist activity at human SST5 receptor expressed in CHO cells assessed as inhibition of forskolin-induced cAMP accumulation by FRET assay; format: functional, cell-based
[5] = Solubility of the compound in 50 mM phosphate buffer at pH 6.5 by lyophilisation solubility assay; format: physicochemical
Procedure, shortened: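 Compound taken from DMSO stock solution, lyophilized, then dissolved in 50 mM phosphate buffer at pH 6.5; dissolved amount read spectrophotometrically.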

[6] = Dissociation constant, pKa of the compound by spectrophotometric analysis; format: physicochemical
Procedure, shortened: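 Measured spectrophotometrically in SGA buffer with 10% (v/v) methanol, ionic strength 150 mM; value refers to the piperidine nitrogen.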

[7] = Octanol-TAPSO distribution coefficient, log D of the compound at pH 7.4 by spectrophotometric analysis; format: physicochemical; settings: octanol/TAPSO buffer
Procedure, shortened: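 Octanol/50 mM TAPSO buffer at pH 7.4 containing 5% (v/v) DMSO; partitioning read spectrophotometrically.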

[8] = biological target: Somatostatin receptor type 3 (Homo sapiens) (UniProt P32745); assay: Antagonist activity at human SST3 receptor expressed in CHO cells assessed as inhibition of forskolin-induced cAMP accumulation by FRET assay; format: functional, cell-based
[9] = biological target: Somatostatin receptor type 4 (Homo sapiens) (UniProt P31391); assay: Antagonist activity at human SST4 receptor expressed in CHO cells assessed as inhibition of forskolin-induced cAMP accumulation by FRET assay; format: functional, cell-based
[10] = biological target: Somatostatin receptor type 2 (Homo sapiens) (UniProt P30874); assay: Antagonist activity at human SST2 receptor expressed in CHO cells assessed as inhibition of forskolin-induced cAMP accumulation by FRET assay; format: functional, cell-based
Sequence of Somatostatin receptor type 2 (Homo sapiens) (P30874 whole entry): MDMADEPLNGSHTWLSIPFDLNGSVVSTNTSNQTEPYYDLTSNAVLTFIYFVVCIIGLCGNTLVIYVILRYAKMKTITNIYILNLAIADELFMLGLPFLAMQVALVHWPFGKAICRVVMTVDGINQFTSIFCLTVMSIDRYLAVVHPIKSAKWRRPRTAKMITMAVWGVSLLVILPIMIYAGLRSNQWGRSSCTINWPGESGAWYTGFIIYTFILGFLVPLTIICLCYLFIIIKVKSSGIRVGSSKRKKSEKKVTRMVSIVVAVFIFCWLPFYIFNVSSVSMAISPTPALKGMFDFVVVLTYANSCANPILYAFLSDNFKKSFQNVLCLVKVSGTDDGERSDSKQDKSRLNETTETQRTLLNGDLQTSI

T1 sequence (P35346 whole entry): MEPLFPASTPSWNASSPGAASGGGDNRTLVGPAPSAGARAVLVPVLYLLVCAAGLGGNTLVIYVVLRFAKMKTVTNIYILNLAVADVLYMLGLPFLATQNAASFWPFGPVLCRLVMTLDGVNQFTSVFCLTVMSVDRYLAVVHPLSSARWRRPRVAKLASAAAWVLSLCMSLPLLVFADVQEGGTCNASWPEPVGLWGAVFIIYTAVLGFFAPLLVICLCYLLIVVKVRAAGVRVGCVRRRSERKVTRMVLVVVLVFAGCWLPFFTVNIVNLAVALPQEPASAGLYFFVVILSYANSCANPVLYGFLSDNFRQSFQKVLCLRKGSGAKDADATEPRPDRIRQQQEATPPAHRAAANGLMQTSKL
Sequence of Histamine H1 receptor (Homo sapiens) (P35367 whole entry): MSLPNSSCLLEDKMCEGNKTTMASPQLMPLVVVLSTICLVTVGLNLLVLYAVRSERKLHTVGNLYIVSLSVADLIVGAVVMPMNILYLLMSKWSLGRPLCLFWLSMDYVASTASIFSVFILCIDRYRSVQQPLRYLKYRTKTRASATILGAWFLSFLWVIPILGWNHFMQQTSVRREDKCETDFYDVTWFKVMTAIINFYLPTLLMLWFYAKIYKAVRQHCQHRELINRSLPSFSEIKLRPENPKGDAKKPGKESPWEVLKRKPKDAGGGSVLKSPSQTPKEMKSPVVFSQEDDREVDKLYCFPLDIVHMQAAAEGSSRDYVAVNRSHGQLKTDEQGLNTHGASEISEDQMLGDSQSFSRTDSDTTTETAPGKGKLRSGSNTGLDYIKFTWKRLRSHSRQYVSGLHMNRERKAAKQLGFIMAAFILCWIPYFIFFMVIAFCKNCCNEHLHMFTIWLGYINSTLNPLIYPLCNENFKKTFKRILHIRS
Sequence of Somatostatin receptor type 3 (Homo sapiens) (P32745 whole entry): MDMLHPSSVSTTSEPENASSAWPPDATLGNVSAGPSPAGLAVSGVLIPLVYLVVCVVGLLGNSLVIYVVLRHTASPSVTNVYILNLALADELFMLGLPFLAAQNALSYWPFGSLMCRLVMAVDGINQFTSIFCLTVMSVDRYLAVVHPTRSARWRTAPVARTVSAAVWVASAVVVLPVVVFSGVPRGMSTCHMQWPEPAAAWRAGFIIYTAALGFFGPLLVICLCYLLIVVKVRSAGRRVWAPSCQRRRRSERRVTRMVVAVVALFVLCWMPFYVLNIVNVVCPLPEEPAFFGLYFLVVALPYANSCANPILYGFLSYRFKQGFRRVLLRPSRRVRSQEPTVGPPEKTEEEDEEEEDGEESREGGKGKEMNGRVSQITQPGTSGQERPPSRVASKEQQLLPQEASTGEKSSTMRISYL
Sequence of Somatostatin receptor type 4 (Homo sapiens) (P31391 whole entry): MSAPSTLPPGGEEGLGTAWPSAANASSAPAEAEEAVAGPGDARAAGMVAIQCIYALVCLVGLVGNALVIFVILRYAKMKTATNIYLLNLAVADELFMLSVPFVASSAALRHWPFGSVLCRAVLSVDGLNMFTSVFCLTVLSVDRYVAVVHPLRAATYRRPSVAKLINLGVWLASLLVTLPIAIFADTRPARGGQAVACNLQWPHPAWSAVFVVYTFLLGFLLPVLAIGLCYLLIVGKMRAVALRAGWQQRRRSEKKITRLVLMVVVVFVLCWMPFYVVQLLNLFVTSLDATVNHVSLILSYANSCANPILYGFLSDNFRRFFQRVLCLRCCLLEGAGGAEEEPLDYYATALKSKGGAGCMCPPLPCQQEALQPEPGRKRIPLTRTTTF

Structure (SMILES) | Ki [1] [µM] | Selectivity ratio (Homo sapiens) | inhibition [2] [%] | Papp [3] [×10⁻⁶ cm/s] | EC50 [4] [µM] | solubility [5] [µg/mL] | pKa [6] | logD [7] | Activity [8] | Activity [9] | Activity [10]
CCOc1cc(CN2CCC[C@@H](NC(=O)c3cncc(C)c3)CC2)ccc1Cl | 0.018 | 175 | 98 |  |  |  |  |  |  |  | 
CCOc1cc(CN2CCCC(NC(=O)c3cncc(C)c3)CC2)cc(OCC)c1-c1ccc(F)cc1 (racemic) | 0.0093 | 86 | 54 | 1.56 | > 1 | 81 (≈ 160 µM) | 8.34 | 3.31 |  |  | 
CCOc1cc(CN2CCC[C@H](NC(=O)c3cncc(C)c3)CC2)ccc1Cl | 0.637 |  |  |  |  |  |  |  |  |  | 
CCOc1cc(CN2CCC(NC(=O)c3ccc(NC)nc3)CC2)cc(OCC)c1-c1ccc(F)cc1 | 0.0025 | 211 | 11 | 1.23 | > 1 | 153 (≈ 302 µM) | 7.86 | 3.83 |  |  | 
CCOc1cc(CN2CCC(NC(=O)c3cncc(C)c3)CC2)cc(OCC)c1F | 0.025 | 180 | 25 | 3.48 | > 1 | 443 (≈ 1070 µM) | 7.7 | 2.9 |  |  | 
CCOc1cc(CN2CCC(NC(=O)c3cncc(C)c3)CC2)ccc1-c1ccc(F)cc1 | 0.0049 | 84 | 89 | 1.32 | > 1 | 101 (≈ 226 µM) | 7.87 | 4.1 |  |  | 
CCOc1cc(CN2CCC(NC(=O)c3ccc(N)nc3)CC2)cc(OCC)c1-c1ccc(F)cc1 | 0.0071 | 407 | 4.7 | 1.39 | > 1 | 123 (≈ 250 µM) | 7.86 | 3.15 |  |  | 
CCOc1cc(CN2CCC(NC(=O)c3cncc(C)c3)CC2)ccc1C | 0.021 | > 500 | 81 | 2.94 |  | > 433 | 8.08 | 3.03 |  |  | 
CCOc1cc(CN2CCC(NC(=O)c3ccc(NC)nc3)CC2)cc(OCC)c1F | 0.018 | > 500 | 55 | 2.98 | > 1 | 330 (≈ 767 µM) | 7.83 | 2.66 |  |  | 
CCOc1cc(CN2CCC[C@@H](NC(=O)c3cncc(C)c3)CC2)cc(OCC)c1F | 0.022 | 253 | 58 |  |  |  |  |  |  |  | 
CCOc1cc(CN2CCC(NC(=O)c3cncc(C)c3)CC2)cc(OCC)c1-n1ccnc1 | 0.011 | 213 | 33 | 3.17 | > 1 | 473 (≈ 1020 µM) | 7.34 | 2.61 |  |  | 
CCOc1cc(CN2CCC(NC(=O)c3cncc(C)c3)CC2)ccc1-c1ccc(C(F)(F)F)cc1 | 0.011 | 89 | 48 | 0.03 |  | < 1 | 7.96 | > 4 |  |  | 
CCOc1cc(CN2CCC(NC(=O)c3cncc(C)c3)CC2)ccc1Cl | 0.015 | 335 |  | 1.93 |  | 172 (≈ 443 µM) | 7.63 | 3.05 |  |  | 
CCOc1cc(CN2CCC(NC(=O)c3cncc(C)c3)CC2)cc(OCC)c1-c1ccc(F)cc1 | 0.0044 | 59 | 5.9 | 0.46 | > 1 | 94 (≈ 191 µM) | 7.69 | 4.01 |  |  | 
CCOc1cc(CN2CCC(NC(=O)c3ccc(NC(C)C)nc3)CC2)cc(OCC)c1F | 0.0063 | 141 | 35 | 2.41 | > 1 | > 520 | 7.84 | 3.39 |  |  | 
CCOc1cc(CN2CCCC(NC(=O)c3ccc(N)nc3)CC2)cc(F)c1F (racemic) | 0.436 |  |  |  | > 1 |  |  |  | inactive | inactive | inactive
CCOc1cc(CN2CCC(NC(=O)c3cncc(C)c3)CC2)cc(OCC)c1-c1ccc(OC(F)(F)F)cc1 | 0.0024 | 743 | 12 |  | > 1 | < 1 |  | > 4 |  |  | 
CCOc1cc(CN2CCC[C@@H](NC(=O)c3cncc(C)c3)CC2)ccc1C | 0.022 | 256 | 97 |  |  |  |  |  |  |  | 
CCOc1cc(CN2CCC(NC(=O)c3ccc(NC)nc3)CC2)cc(OCC)c1-c1ccccc1 | 0.0069 | 439 | 13 | 2.07 | > 1 | 155 (≈ 317 µM) | 7.9 | 3.13 |  |  | 
CCOc1cc(CN2CCC(NC(=O)c3ccc(Cl)nc3)CC2)cc(OCC)c1-c1ccc(F)cc1 | 0.0079 | 54 | 7.1 |  | > 1 | 76 (≈ 148 µM) | 7.8 | 3.55 |  |  | 
CCOc1cc(CN2CCC(NC(=O)c3cncc(C)c3)CC2)cc(OCC)c1-c1ccccc1 | 0.0054 | 224 | -1.2 | 0.64 | > 1 | 152 (≈ 321 µM) | 7.74 | 3.73 |  |  | 
CCOc1cc(CN2CC(NC(=O)c3cncc(C)c3)C2)cc(OCC)c1F | > 1 |  |  | 1.93 |  | > 499 | 7.19 | 2.44 |  |  | 
CCOc1cc(CN2CCC(NC(=O)c3cncc(C)c3)CC2)cc(OCC)c1C | 0.004 |  |  | 2.36 |  | 106 (≈ 258 µM) | 7.92 | 3.61 |  |  | 
CCOc1cc(CN2CCC(NC(=O)c3cncc(C)c3)CC2)cc(OCC)c1Cl | 0.0044 |  |  | 3.82 | > 1 | 216 (≈ 500 µM) | 7.46 | 3.43 |  |  | 
CCOc1cc(CN2CCC(NC(=O)c3ccc(N)nc3)CC2)cc(OCc2ccccc2)c1-c1ccc(F)cc1 | 0.0067 | 660 | -1.2 | 0.14 | > 1 | 5 (≈ 9.01 µM) | 7.66 | 3.94 | inactive | inactive | inactive
CCOc1cc(CN2CCC(NC(=O)c3ccc(N)nc3)CC2)ccc1C | 0.019 | > 500 | 85 | 2.4 | > 1 | 375 (≈ 1020 µM) | 8.27 | 2.24 |  |  | 
